Screens as filed in PubChem BioAssay.
CHOP inh – CHOP inhibition in unfolded protein response; CHO-K1 CHOP-promoter luciferase, tunicamycin-induced, 15-18 h; inhibition, % at 10 µM; AID 2732; 3.8% of 220,000 active;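 active means compounds that reduced the stress-induced luciferase reporter signal by more than about 70% of percent inhibition, limit read from the data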
V-ATPase pHluor – alters yeast V-ATPase proton transport | S. cerevisiae, pHLuorin cytosolic pH fluorescence | response, % at 10 µM | 0.37% of 350,000 active; in the data active means response mostly above about 7.3%, no sharp cut-off; inactive means mostly below about 5.4%; further: actives read high
CHOP UPR activ – apoptotic UPR (CHOP) activation; CHO-CHOP luciferase reporter, luminescence; percent of tunicamycin response over DMSO baseline; activation, % at 10 µM; 0.34% of 330,000 active; AID 449763;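 active means at 10 µM dose, activation of 40% or more, normalized to positive control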
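Test system: CHO CHOP reporter cells. Input: 500 CHO-CHOP cells per well. Medium: F12 with 10% FBS. Technique: luciferase luminescence. Measure: percent activation relative to tunicamycin control. Dosing: 10 µM compound, 0.5% DMSO. Timing: 16-18 h cell attachment, then 6 h compound exposure, 37 °C.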
UPR XBP1 act – activators of adaptive arm of unfolded protein response (XBP1). CHO-XBP1 luciferase reporter, IRE1-XBP1 UPR activation, luminescence; percent of tunicamycin response, DMSO as zero. activation, % at 20 µM. 0.33% of 330,000 active;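 active means versus positive control, 20 µM dose yields 30% or more activation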
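Material: CHO cell line with stable XBP1 luciferase reporter; buffer or medium: F12 medium containing 10% fetal bovine serum; compound: single point, 20 µM final compound, 1% DMSO; incubation: 6 h treatment, 37 °C; measured by: glow luminescence from Steady-Glo reagent; evaluation: activation, % of tunicamycin; control set: tunicamycin high, DMSO low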
TbMetRS inhib – blocks T. brucei methionyl-tRNA synthetase activity | purified T. brucei MetRS, ATP depletion, Kinase-Glo luminescence | inhibition, % at 11.9 µM | 0.4% of 360,000 active | AID 624268;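 active means inhibition above a per-plate cutoff of the control wells' mean inhibition plus 3 SD, cut at about 5.5% in these data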
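Test system: purified T. brucei MetRS enzyme. Also added: ATP, methionine and E. coli bulk tRNA substrates. Compound: 11.9 µM single point. Schedule: 15 min enzyme-compound preincubation, 2 h reaction, 10 min detection, 25 °C. Signal: luciferase luminescence of residual ATP, Kinase-Glo. Evaluation: percent inhibition versus plate control medians. Controls: DMSO wells, low control.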
Numbers stand for hits; . = inactive; / = not tested or not shown. Many of the other results were omitted from the sample, so hits are more common in it than they were.

SMILES	CHOP inh	V-ATPase pHluor	CHOP UPR activ	UPR XBP1 act	TbMetRS inhib
Cc1ccc(NC(=O)CCOc2ccccc2C)cc1F	71	.	.	.	.
c1ccc(Cn2nnnc2C(c2cccs2)N2CCc3ccccc3C2)cc1 (stereo not drawn)	76	.	.	.	.
O=C(c1ccc(C23CC4CC(CC(C4)C2)C3)o1)N1CCOCC1	77	.	.	.	.
CCOC(=O)c1c(NC(=O)CN2CCCCC2)sc2c1CCCC2O (stereo not drawn)	86	.	.	.	.
Cc1ccc2oc(=O)c3cnn(CC(=O)N4CCc5ccccc5C4)c3c2c1	.	.	.	.	.
COC(=O)CC1OCC=C2CN3CCC45C6=CC(=O)C(=O)C([N+](=O)[O-])=C6NC4C1C2CC35 (stereo not drawn)	/	/	/	/	.
Cc1ccc(N2CC(C(=O)N/N=C/c3cccc([N+](=O)[O-])c3)CC2=O)cc1 (stereo not drawn)	.	.	.	.	.
CCN(CC)S(=O)(=O)c1cc([N+](=O)[O-])ccc1N=Nc1c(O)[nH]c2ccccc12	75	.	/	/	.
COc1ccc(/C=C(\C#N)C(=O)OCC(=O)NCc2ccccc2)cc1	.	.	.	.	.
Cc1ccc(N2C(=O)CC2(C#N)c2ccc(OCc3ccccc3)cc2)cc1 (stereo not drawn)	.	.	.	.	.
CCCSc1nc2c(c(=O)[nH]c(=O)n2C)n1Cc1ccccc1	/	.	.	.	.
CC(C)(C)OC(=O)N(CC1CCNCC1)C(=O)c1[nH]c(C(F)(F)F)nc1-c1ccccc1	/	/	/	/	.
Oc1ccccc1-c1nnc(COc2ccc(Cl)cc2Cl)o1	72.8	.	.	.	.
CCN(CC)CC(=O)Nc1cccc2c1C(=O)c1ccccc1C2=O	77	.	.	.	.
CC(C)COC(=O)N(C)c1ccc(C(O)(C(F)(F)F)C(F)(F)F)cc1	93.4	.	.	.	.
CCC(=O)Nc1cc2nn(-c3ccc(OC)cc3)nc2cc1C	.	.	.	.	.
O=C(NCc1ccccc1)C(c1ccccc1F)n1c(=O)c(-c2ccco2)nc2ccccc21 (stereo not drawn)	/	/	/	/	.
O=C(CSc1nc2ccccc2c(=O)n1-c1ccc(Cl)cc1)c1ccco1	74	.	.	.	.
COc1ccc(C2=Nc3ccccc3N(C(=O)c3ccncc3)C2C(=O)NC(C)C)cc1 (stereo not drawn)	/	/	/	/	.
CCOC(=O)c1cccc2c1-c1ccccc1/C2=N/O	81.6	.	.	.	.
O=C(NC1CCN(S(=O)(=O)c2ccccc2F)CC1)c1cccnc1	/	.	.	.	.
CCOc1ccc(NC(=O)CN(C)C(=O)c2cccc(S(=O)(=O)N3CCN(C)CC3)c2)cc1OCC	/	.	/	/	.
Cc1nnc(SCc2nc3ccccc3[nH]2)s1	.	.	.	.	.
COc1ccc(NC(=O)CN(C)C(=O)c2cccc(S(=O)(=O)N3CCN(c4ccc(F)cc4)CC3)c2)cc1	/	.	/	/	.
Cc1ccc(-c2csc(N3CCC(C(N)=O)(N4CCCCC4)CC3)n2)cc1	81.7	.	.	.	.
SMILES	CHOP inh	V-ATPase pHluor	CHOP UPR activ	UPR XBP1 act	TbMetRS inhib
CCN(CC)CCNCC(O)(c1ccc(Cl)cc1)c1ccc(Cl)cc1	.	.	.	.	.
N#Cc1cnc2c(-c3ccccc3)c(-c3ccccc3)nn2c1N	78	.	.	.	.
CC1Cc2ccccc2N1c1ncnc2c1nnn2Cc1ccccc1 (stereo not drawn)	73	.	.	.	.
N#CC1=C(N)Oc2n[nH]c(-c3cccs3)c2C1C1C=CCCC1 (stereo not drawn)	96	.	.	.	.
O=C1NC(Cc2ccc(O)cc2)c2nc3ccc(Cl)cc3c(=O)n2-c2ccc(Cl)cc21 (stereo not drawn)	/	/	.	.	/
CCOCCCNC(=O)c1cc2c(=O)n3cccc(C)c3nc2n1C	/	16.2	.	.	.
COc1cc(/C=C(\C#N)c2nc3ccccc3[nH]2)ccc1OC(=O)c1ccco1	.	.	.	.	.
Cc1ccc2oc(=O)c3cnn(CC(=O)Nc4cc(-c5cccc(F)c5)no4)c3c2c1	96	.	.	.	.
O=C(N/N=C\c1ccc([N+](=O)[O-])s1)c1cncc(Br)c1	95	.	.	.	.
COc1cc2cc3c(N)c(C(=O)Nc4sc(C)c(C)c4C#N)sc3nc2cc1OC	81	.	.	.	.
COc1cc(NC(=O)Cn2c(=O)n(-c3cccc(C)c3)c(=O)c3c(C)c(C)sc32)cc(OC)c1	92	.	.	.	.
